Experimental data taken from ChEMBL document CHEMBL6083228, “A novel hydrophobic tag leads to the efficient degradation of programmed death-ligand 1” (RSC Med Chem, 2024).
The source made the active and inactive calls. No cut-off for these calls is given here.

Experiments:
[1] = target: Programmed cell death 1 ligand 1 (Homo sapiens) (UniProt Q9NZQ7); experiment: Induction of hydrophobic tag tethering degradation of PD-L1 in human NCI-H460 cells at 10 uM incubated for 24 hrs by Western blot analysis; format: cell-based
Chain of Programmed cell death 1 ligand 1 (Homo sapiens) (Q9NZQ7 whole entry): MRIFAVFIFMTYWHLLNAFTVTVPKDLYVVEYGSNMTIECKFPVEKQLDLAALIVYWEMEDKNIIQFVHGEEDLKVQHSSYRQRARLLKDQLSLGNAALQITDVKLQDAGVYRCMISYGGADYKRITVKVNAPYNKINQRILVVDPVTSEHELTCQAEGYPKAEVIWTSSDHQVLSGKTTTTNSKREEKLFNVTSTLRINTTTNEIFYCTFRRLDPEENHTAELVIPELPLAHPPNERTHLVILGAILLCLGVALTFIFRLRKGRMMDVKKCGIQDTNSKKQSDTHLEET
How it was run: (§1)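 Cells seeded at 1×10^6 per well, incubated overnight, then exposed to DMSO or compound for 24 h. RIPA lysates were denatured at 100 °C for 15 min in SDS-PAGE loading buffer and run on 10% SDS-PAGE. Blots were probed overnight at 4 °C with anti-PD-L1 (1:1000), then a secondary (1:5000), with ECL detection. Bands were semi-quantified by densitometry.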

[2] = test system: NCI-H460; experiment: Cytotoxicity against human NCI-H460 cells at 10 uM incubated for 24 to 72 hrs by MTT assay; format: functional, cell-based; details: time 24-72 hrs
How it was run: (§2)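 NCI-H460 cells seeded at 4×10^3 per well in complete RPMI-1640 (10% FBS, 37 °C, 5% CO2), left 24 h, then given DMSO or compound in DMSO. MTT (5 mg mL⁻¹ in PBS) added after 24, 48 and 72 h exposure, 4 h further; formazan dissolved in isopropanol, absorbance at 570 nm. Triplicate; viability relative to DMSO group (100%).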

[3] = target: Programmed cell death 1 ligand 1 (Homo sapiens) (UniProt Q9NZQ7); experiment: Induction of hydrophobic tag tethering degradation of PD-L1 in human NCI-H460 cells incubated for 24 hrs by Western blot analysis; format: cell-based; details: dose 1-10 µM; how it was run: as §1
[4] = test system: NCI-H460; experiment: Cytotoxicity against human NCI-H460 cells at 0.5 to 10 uM incubated for 24 to 72 hrs by MTT assay; format: functional, cell-based; details: dose 0.5-10 µM, time 24-72 hrs; how it was run: as §2
[5] = target: Programmed cell death 1 ligand 1 (Homo sapiens) (UniProt Q9NZQ7); experiment: Induction of hydrophobic tag tethering degradation of PD-L1 in human NCI-H460 cells by immunofluorescence analysis; format: cell-based
How it was run: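 NCI-H460 cells exposed to compound at various concentrations were fixed in 4% paraformaldehyde for 15 min at room temperature and blocked with 0.5% BSA for 1 h. Anti-PD-L1 (1:200) was applied overnight at 4 °C, then Alexa Fluor 555 donkey anti-rabbit (1:1000) for 30 min in the dark. Nuclei were stained with DAPI and cells imaged by confocal microscopy.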

[6] = target: Programmed cell death 1 ligand 1 (Homo sapiens) (UniProt Q9NZQ7); experiment: Induction of hydrophobic tag tethering degradation of PD-L1 in human HT-1080 cells incubated for 24 hrs by Western blot analysis; format: cell-based; details: dose 1-10 µM; how it was run: as §1
[7] = target: Programmed cell death 1 ligand 1 (Homo sapiens) (UniProt Q9NZQ7); experiment: Induction of hydrophobic tag tethering degradation of PD-L1 in human NCI-H460 cells at 10 uM by Western blot analysis; format: cell-based; how it was run: as §1
[8] = target: Programmed cell death 1 ligand 1 (Homo sapiens) (UniProt Q9NZQ7); experiment: Induction of hydrophobic tag tethering degradation of PD-L1 in human NCI-H460 cells at 10 uM incubated for 24 hrs in presence of MG132 by Western blot analysis; format: cell-based
[9] = target: Programmed cell death 1 ligand 1 (Homo sapiens) (UniProt Q9NZQ7); experiment: Induction of hydrophobic tag tethering degradation of PD-L1 in human NCI-H460 cells at 1 to 10 uM incubated for 24 hrs by Western blot analysis; format: cell-based; details: dose 1-10 µM; how it was run: as §1

For `Cc1c(-c2ccccc2)cccc1-c1ccc(CNCCOCCOCCOCCOCCC(=O)NC(c2ccccc2)c2ccc(C(F)(F)F)cc2)cn1` (centres undefined), the Activity [1] was “inactive”.

In the case of `Cc1c(COc2ccc(CNCCOCCOCCC(=O)NC(C3CCCCC3)C3CCCCC3)cn2)cccc1-c1ccccc1`, the Activity [1] is reported as “inactive”.

`Cc1c(COc2ccc(CNCCOCCOCCC(=O)NN3CCN(C(c4ccc(F)cc4)c4ccc(F)cc4)CC3)cn2)cccc1-c1ccccc1` was tested, and the Activity [2] was “Active; Exhibited Mild Cytotoxicity”, the Activity [1] was “Active” and the Activity [3] was “Dose-dependent-effect”.

For `Cc1c(-c2ccccc2)cccc1-c1ccc(CNCCOCCOCCOCCOCCC(=O)NN2CCN(C(c3ccc(F)cc3)c3ccc(F)cc3)CC2)cn1`, the Activity [1] was “inactive”.

In the case of `Cc1c(-c2ccccc2)cccc1-c1ccc(CNCCOCCOCCC(=O)NC(c2ccccc2)c2ccccc2)cn1`, the Activity [1] is reported as “inactive”.

In the case of `Cc1c(-c2ccccc2)cccc1-c1ccc(CNCCOCCOCCOCCC(=O)NC(c2ccc(F)cc2)c2ccc(F)cc2)cn1`, the Activity [1] is reported as “inactive”.

`Cc1c(COc2ccc(CNCCOCCOCCC(=O)NCCNC(=O)C(C)c3ccc(CC(C)C)cc3)cn2)cccc1-c1ccccc1` (centres undefined) was tested, and the Activity [1] was “inactive”.

`Cc1c(COc2ccc(CNCCOCCOCCOCCC(=O)NC34CC5CC(CC(C5)C3)C4)cn2)cccc1-c1ccccc1` was tested, and the Activity [1] was “inactive”.

`Cc1c(-c2ccccc2)cccc1-c1ccc(CNCCOCCOCCC(=O)NC(c2ccccc2)c2ccc(C(F)(F)F)cc2)cn1` (centres undefined) was tested, and the Activity [1] was “inactive”.

`Cc1c(COc2ccc(CNCCOCCOCCOCCOCCC(=O)NC(C3CCCCC3)C3CCCCC3)cn2)cccc1-c1ccccc1` was tested, and the Activity [1] was “inactive”.

For `Cc1c(COc2ccc(CNCCOCCOCCOCCC(=O)NN3CCN(C(c4ccc(F)cc4)c4ccc(F)cc4)CC3)cn2)cccc1-c1ccccc1`, the Activity [1] was “inactive”.

In the case of `Cc1c(COc2ccc(CNCCOCCOCCC(=O)NC34CC5CC(CC(C5)C3)C4)cn2)cccc1-c1ccccc1`, the Activity [1] is reported as “inactive”.

With `Cc1c(COc2ccc(CNCCOCCOCCC(=O)NC(c3ccccc3)c3ccc(C(F)(F)F)cc3)cn2)cccc1-c1ccccc1` (centres undefined) the Activity [1] was “inactive”.

For `Cc1c(COc2ccc(CNCCOCCOCCOCCOCCOCCC(=O)NCCNC(=O)C(C)c3ccc(CC(C)C)cc3)cn2)cccc1-c1ccccc1` (centres undefined), the Activity [1] was “inactive”.

In the case of `Cc1c(-c2ccccc2)cccc1-c1ccc(CNCCOCCOCCOCCOCCC(=O)NC(c2ccc(F)cc2)c2ccc(F)cc2)cn1`, the Activity [1] is reported as “inactive”.

`Cc1c(COc2ccc(CNCCOCCOCCOCCOCCC(=O)NCCNC(=O)C(C)c3ccc(CC(C)C)cc3)cn2)cccc1-c1ccccc1` (centres undefined) was tested, and the Activity [1] was “inactive”.

`Cc1c(COc2ccc(CNCCOCCOCCOCCOCCC(=O)NC(c3ccccc3)c3ccc(C(F)(F)F)cc3)cn2)cccc1-c1ccccc1` (centres undefined) was tested, and the Activity [1] was “inactive”.

With `Cc1c(COc2ccc(CNCCOCCOCCOCCC(=O)NCCNC(=O)C(C)c3ccc(CC(C)C)cc3)cn2)cccc1-c1ccccc1` (centres undefined) the Activity [1] was “inactive”.

For `Cc1c(COc2ccc(CNCCOCCOCCOCCOCCOCCC(=O)NC34CC5CC(CC(C5)C3)C4)cn2)cccc1-c1ccccc1`, the Activity [1] was “Active”.

`Cc1c(COc2ccc(CNCCOCCOCCOCCOCCC(=O)NN3CCN(C(c4ccc(F)cc4)c4ccc(F)cc4)CC3)cn2)cccc1-c1ccccc1` was tested, and the Activity [1] was “inactive”.

`Cc1c(-c2ccccc2)cccc1-c1ccc(CNCCOCCOCCOCCC(=O)NC(c2ccccc2)c2ccccc2)cn1` was tested, and the Activity [1] was “Active”.

In the case of `Cc1c(-c2ccccc2)cccc1-c1ccc(CNCCOCCOCCC(=O)NN2CCN(C(c3ccc(F)cc3)c3ccc(F)cc3)CC2)cn1`, the Activity [4] is reported as “Not active; Exhibited Almost No Cytotoxicity”, the Activity [5] is reported as “Dose-dependent-effect” and the Activity [6] is reported as “Dose-dependent-effect”. For the same compound, the Activity [7] was “Time-dependent-effect; Almost No Degradation Activity Observed For 72 Hrs”, the Activity [8] was “Not active; Result Indicates That Degradation Of Pd-L1 Occurs Through Proteosome Pathway” and the Activity [1] was “Active”. The Activity [3] was “Dose-dependent-effect”.

For `Cc1c(-c2ccccc2)cccc1-c1ccc(CNCCOCCOCCC(=O)NC(c2ccc(F)cc2)c2ccc(F)cc2)cn1`, the Activity [1] was “inactive”.

`Cc1c(COc2ccc(CNCCOCCOCCOCCOCCC(=O)NC(c3ccccc3)c3ccccc3)cn2)cccc1-c1ccccc1` was tested, and the Activity [1] was “Active”.

For `Cc1c(COc2ccc(CNCCOCCOCCOCCC(=O)NC(c3ccccc3)c3ccccc3)cn2)cccc1-c1ccccc1`, the Activity [9] was “Active; Exhibited Mild Degradation Potency” and the Activity [1] was “Active”.

With `Cc1c(COc2ccc(CNCCOCCOCCOCCOCCOCCC(=O)NC(c3ccccc3)c3ccccc3)cn2)cccc1-c1ccccc1` the Activity [1] was “inactive”.

In the case of `Cc1c(COc2ccc(CNCCOCCOCCOCCC(=O)NC(C3CCCCC3)C3CCCCC3)cn2)cccc1-c1ccccc1`, the Activity [1] is reported as “inactive”.

With `Cc1c(-c2ccccc2)cccc1-c1ccc(CNCCOCCOCCOCCC(=O)NC(c2ccccc2)c2ccc(C(F)(F)F)cc2)cn1` (centres undefined) the Activity [1] was “inactive”.

`Cc1c(COc2ccc(CNCCOCCOCCC(=O)NC(c3ccccc3)c3ccccc3)cn2)cccc1-c1ccccc1` was tested, and the Activity [9] was “Active; Exhibited Mild Degradation Potency” and the Activity [1] was “Active”.

In the case of `Cc1c(-c2ccccc2)cccc1-c1ccc(CNCCOCCOCCOCCC(=O)NN2CCN(C(c3ccc(F)cc3)c3ccc(F)cc3)CC2)cn1`, the Activity [4] is reported as “Not active; Exhibited Almost No Cytotoxicity”, the Activity [5] is reported as “Dose-dependent-effect” and the Activity [6] is reported as “Dose-dependent-effect”. The Activity [7] was “Time-dependent-effect; Almost No Degradation Activity Observed For 72 Hrs”, the Activity [8] was “Not active; Result Indicates That Degradation Of Pd-L1 Occurs Through Proteosome Pathway” and the Activity [1] was “Active”. For the same compound, the Activity [3] was “Dose-dependent-effect”.

`Cc1c(COc2ccc(CNCCOCCOCCOCCOCCOCCC(=O)NC(C3CCCCC3)C3CCCCC3)cn2)cccc1-c1ccccc1` was tested, and the Activity [1] was “inactive”.

With `Cc1c(COc2ccc(CNCCOCCOCCOCCOCCC(=O)NC34CC5CC(CC(C5)C3)C4)cn2)cccc1-c1ccccc1` the Activity [1] was “inactive”.

With `Cc1c(-c2ccccc2)cccc1-c1ccc(CNCCOCCOCCOCCOCCC(=O)NC(c2ccccc2)c2ccccc2)cn1` the Activity [1] was “Active”.
